Measurements collected from several papers.
Lines come from different studies, so protocols differ.
Medium: plasma

Compound	system	conditions	measurement	result
c1ccc(-c2nc(N3CCC(c4ccccn4)C3)c3ccccc3n2)nc1 (stereo not drawn)	female BALB/c mouse	oral, 12.5 mg/kg	MRT(0-t)	5.1 h
COc1cc(C2Oc3cc([C@H]4Oc5cc(O)cc(O)c5C(=O)[C@@H]4O)ccc3OC2CO)ccc1O (stereo partly drawn)	male CD-1 mouse	intravenous, 2 mg/kg	MRT(0-inf)	0.103 h
Cc1cc(NC(=O)c2cccc3cc(-c4cccc5[nH]nc(N)c45)ccc23)ccc1F	male CD-1 mouse	oral, 10 mg/kg	MRT(0-inf)	3.54 h
CCc1cc(C(=O)NC)c2nccc(N3CCc4c(cc(Cn5ccnc5)cc4-c4cn(C)nc4C(F)(F)F)C3=O)c2c1	male CD-1 mouse	oral, 50 mg/kg	MRT(0-inf)	3.1 h
CC(C)(Nc1nc(-c2ccccn2)nc2ccccc12)c1ccccn1	female BALB/c mouse	intravenous, 1 mg/kg	MRT(0-t)	1.2 h
COc1ccc2nccc(N3CCc4c(cc(Cn5ccnc5)cc4-c4cn(C)nc4C(F)(F)F)C3=O)c2c1	male CD-1 mouse	oral, 10 mg/kg	MRT(0-inf)	1.4 h
COc1nc(-c2cc(C)c(N[C@@H](C)c3c(F)cc(F)cc3F)nn2)ccc1-n1cnc(C)c1	male CD-1 mouse	oral, 5 mg/kg, single dose	MRT(0-t)	5.24 h
CCc1cc(OC)c2nccc(N3CCc4c(cc(Cn5ccnc5)cc4-c4cn(C)nc4C(F)(F)F)C3=O)c2c1	male CD-1 mouse	oral, 50 mg/kg	MRT(0-inf)	2.5 h
COc1nc(-c2cc(C)c(N[C@@H](C)c3cc(F)cc(F)c3)nn2)ccc1-n1cnc(C)c1	male CD-1 mouse	oral, 5 mg/kg, single dose	MRT(0-t)	5.4 h
